These results are taken from the array DNA melting data of Ke et al. (doi:10.1101/2024.01.08.574731).

Data set [1] in a line: folding enthalpy; higher = less favourable; fluorescence melt of hairpins on a sequencing array, two-state fit. The conditions noted are these: sodium 0.088 M. The method, boiled down: (§1)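 To match UV melts, fitted temperatures were raised by 9.35 °C. These fits were bootstrapped two-state models that gave melting temperature and folding enthalpy, combined by inverse variance over four replicates. The input was normalised Cy3 fluorescence of library hairpins with annealed Cy3 and quencher oligos on a sequenced MiSeq flow cell, imaged in 50 mM Na-HEPES pH 8.0, 25 mM NaCl in 2.5 °C steps up to 60 °C.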

Data set [2] in a line: melting temperature; fluorescence melt of hairpins on a sequencing array, two-state fit, raised by 9.35 °C to match UV melts. To be noted: sodium 0.088 M. The method, boiled down: as §1

For GCGATCCGAAAGGACCGC (((.(((....))).))), the folding enthalpy in data set [1] is -36.1 kcal/mol. In addition, the Tm in data set [2] amounted to 63.2 °C.
The corresponding values for GATCCGATTCGGATC ((((((...)))))) are -39.2 kcal/mol and 58.3 °C.
As to GGGGGTGGAAACACCCTC (.(((((....))))).), the folding enthalpy in data set [1] was -16.7 kcal/mol. The Tm in data set [2] came to 64.5 °C.
GCGATTGGAAACAACCGC (((.(((....))).))): in data set [1], the folding enthalpy is -32.7 kcal/mol. Also, in data set [2], the Tm turned out to be 48.4 °C.
Take GATCATATACATGATC ((((((....)))))): in data set [1], the folding enthalpy is -32.9 kcal/mol. For the same sequence, the Tm in data set [2] came out at 48.1 °C.
Consider GCTGCAGGAAACCGCAGC (((((.(....).))))), for which the folding enthalpy in data set [1] is -32.9 kcal/mol. Moreover, in data set [2], the Tm turned out to be 57.8 °C.
For CGCGTCGGAAACGAAGCG (((.(((....))).))) the same measures were -34 kcal/mol and 56.7 °C.
GAGACCGAAAGGTTTCTC ((((((....)))..))): in data set [1], the folding enthalpy was -22.5 kcal/mol. The Tm in data set [2] turned out to be 50.6 °C.
For the sequence GGGTACGAAAGTATTCCC ((((((....)))..))), the folding enthalpy in data set [1] is -20.4 kcal/mol. In data set [2], the Tm is 35.5 °C.
Regarding GATCTTGCCGAAGATC ((((((....)))))), the folding enthalpy in data set [1] is -28.1 kcal/mol. Also, the Tm in data set [2] is 46.1 °C.
In the case of GGATGGGGAAACCCACCC ((.((((....)))).)), the folding enthalpy in data set [1] was -24.1 kcal/mol. Also, in data set [2], the Tm is 45.1 °C.
The corresponding values for GATCCGATTTCGGATC ((((((....)))))) are -33 kcal/mol and 62.6 °C.
For GTTTGAGGAAACCCAAAC (((((.(....).))))) the same measures were -30.3 kcal/mol and 36.8 °C.
With GATCGAAGAATCGATC ((((((....)))))), the folding enthalpy in data set [1] was -28.4 kcal/mol. For the same sequence, the Tm in data set [2] worked out at 47.1 °C.
For GATCGTCGGTACGATC ((((((....)))))) the same measures were -27.3 kcal/mol and 53.8 °C.
GATCTGGTTCCAGATC ((((((....)))))): the folding enthalpy in data set [1] was -47.1 kcal/mol. Also, in data set [2], the Tm amounted to 53.5 °C.
GTCTATGGAAACATGGAC (((.(((....))).))): the folding enthalpy in data set [1] was -31.1 kcal/mol. For the same sequence, the Tm in data set [2] was determined as 45.6 °C.
Take GGCAACGAAAGTTAGGCC ((((((....)))..))): the folding enthalpy in data set [1] was -28.3 kcal/mol. Further, the Tm in data set [2] came to 46.2 °C.
For the sequence GTTCGGAAACGAAC (((((....))))), the folding enthalpy in data set [1] is -25.9 kcal/mol. The Tm in data set [2] was found to be 56 °C.
As to GCCTCCGCGAAAGCGGGC (((..(((....)))))), in data set [1], the folding enthalpy was -5.39 kcal/mol. For the same sequence, the Tm in data set [2] came to 52.2 °C.
Take GTGGCAGGAAACTGTCGC (.(.(((....))).).): in data set [1], the folding enthalpy is -27.3 kcal/mol. For the same sequence, the Tm in data set [2] stood at 45.7 °C.
For GGATACGAAAGTAATCC ((((((....))).))) the same measures were -27 kcal/mol and 44.6 °C.
With GAGAGAGGAAACTCCCTC (((.(((....))).))), the folding enthalpy in data set [1] was -22.1 kcal/mol. For the same sequence, the Tm in data set [2] came to 28.6 °C.
The corresponding values for GCGACGCGAAAGCCTAGC ((.(.((....)).).)) are -18.9 kcal/mol and 43.5 °C.
For the sequence GAACACGGAAACGTGCTC ((.((((....)))).)), the folding enthalpy in data set [1] was -18.6 kcal/mol. Further, the Tm in data set [2] was determined as 43 °C.
For GTCTCCGAAAGGACAGAC ((((((....)))..))), the folding enthalpy in data set [1] was -17.3 kcal/mol. For the same sequence, the Tm in data set [2] is 37.2 °C.
For GATCGGCCTACCGATC ((((((....)))))) the same measures were -36.5 kcal/mol and 57.9 °C.
The corresponding values for GCTGAGGGAAACTTCGGC ((.((.(....).)).)) are -29 kcal/mol and 33.8 °C.
Regarding GATCGCTCTGGCGATC ((((((....)))))), the folding enthalpy in data set [1] is -37.7 kcal/mol. Also, the Tm in data set [2] came to 69.1 °C.
Regarding GGCAACGAAAGTTTTGCC ((((((....)))..))), the folding enthalpy in data set [1] was -26 kcal/mol. Besides, the Tm in data set [2] stood at 44.9 °C.
The corresponding values for GTAAAAGGAAACTTTTGC (.(((((....))))).) are -24.1 kcal/mol and 33.5 °C.
With GATCAAAAACTTGATC ((((((....)))))), the folding enthalpy in data set [1] was -26.5 kcal/mol. Also, the Tm in data set [2] is 34.9 °C.
For GATCACGAACGTGATC ((((((....)))))) the same measures were -42.4 kcal/mol and 67.3 °C.
Regarding CGGCCGGAAACGGGTCCG ((((((....)))..))), the folding enthalpy in data set [1] was -18.6 kcal/mol. Moreover, the Tm in data set [2] was 50.4 °C.
The corresponding values for GTTTAGGGAAACTTAAAC (((((.(....).))))) are -15.4 kcal/mol and 35.5 °C.
For GACCGCCGAAAGGCAGTC (((.(((....))).))) the same measures were -20.9 kcal/mol and 54.3 °C.
Take GATCAGCTTCCTGATC ((((((....)))))): in data set [1], the folding enthalpy was -44.1 kcal/mol. For the same sequence, the Tm in data set [2] amounted to 49.6 °C.
